Consider 5 compounds from ChEMBL document CHEMBL5034049, “Flavonol-Based Carbon Monoxide Delivery Molecule with Endoplasmic Reticulum, Mitochondria, And Lysosome Localization” (ACS Med Chem Lett, 2022).

Data set [1] concerns A549. In words: Cytotoxicity against human A549 cells assessed as reduction in cell viability incubated for 24 hrs under dark condition by MTT assay. The class given is cell-based. Conditions: A549, 24 h.
Data set [2] relates to A549. In words: Cytotoxicity against human A549 cells assessed as inhibition of cell viability preincubated under visible light-induced CO release condition for 1 hr followed by incubation with drug for 23 hrs by MTT assay. The class given is functional, cell-based. Background: Tetrazolium assays rely on reduction of a dye to a coloured formazan, in cell work by metabolically active cells.

Data set [3] deals with HFL1. The experiment in a line: Cytotoxicity against human HFL1 cells assessed as reduction in cell viability up to 100 uM incubated for 24 hrs under dark condition by MTT assay. The class given is cell-based. The conditions noted are these: hfl1, 24 h.
The subject of data set [4] is RAW264.7. In words: Cytotoxicity against mouse RAW264.7 cells assessed as reduction in cell viability up to 100 uM incubated for 24 hrs under dark condition by MTT assay. It counts as cell-based. The conditions noted are these: raw264.7, 24 h.
Data set [5] relates to A549. In words: Cytotoxicity against human A549 cells assessed as reduction in cell viability up to 100 uM incubated for 24 hrs under dark condition by MTT assay. The class given is cell-based. Conditions: a549, 24 h.
Data set [6] has as its system RAW264.7. The experiment in a line: Cytotoxicity against mouse RAW264.7 cells assessed as reduction in cell viability incubated for 24 hrs under dark condition by MTT assay. The class given is cell-based. The conditions noted are these: RAW264.7, 24 h.
The test system of data set [7] is RAW264.7. The experiment in a line: Antiinflammatory activity against LPS-stimulated mouse RAW264.7 cells assessed as inhibition of TNF-alpha production incubated for 4 hrs followed by illumination with blue LED array for 1 hr and later incubated for 6 hrs under dark conditions followed by LPS stimulation for 1 hr by ELISA. It counts as functional, cell-based. The conditions noted are these: time 12.0 hrs. The method in brief: (§1)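 TNF-α suppression in RAW 264.7 macrophages challenged with LPS. Dark and illuminated treatments run as independent experiments. Mean ± SEM from three independent experiments, compared with the LPS positive control and with the matching non-illuminated treatment.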
A general note: In an ELISA, binding on a coated surface is turned into a signal by an enzyme label.

Data set [8] concerns HFL1. The experiment in a line: Cytotoxicity against human HFL1 cells assessed as reduction in cell viability incubated for 24 hrs under dark condition by MTT assay. It counts as cell-based. The conditions noted are these: HFL1, 24 h.
The test system of data set [9] is RAW264.7. In words: Antiinflammatory activity against LPS-stimulated mouse RAW264.7 cells assessed as inhibition of TNF-alpha production at 40 nM incubated for 10 hrs under dark conditions followed by LPS stimulation for 1 hr by ELISA. Conditions: time 11.0 hrs. It counts as functional, cell-based. In a few lines: as §1
Data set [10] in a line: Drug uptake in mouse RAW264.7 cells at 5 uM after 4 hrs by Hoechst 33258 staining based fluorescence microscopic analysis. It counts as ADME, cell-based. Conditions: raw264.7, 4 h.
A short description of data set [11]: Drug uptake in human A549 cells at 1 uM after 4 hrs by Hoechst 33342 staining based fluorescence microscopic analysis. Conditions: a549, 4 h.
Data set [12] can be described thus: Drug uptake in human HFL1 cells at 1 uM after 4 hrs by Hoechst 33258 staining based fluorescence microscopic analysis. It counts as ADME, cell-based. The conditions noted are these: hfl1, 4 h.
Data set [13] is described as follows: Drug uptake in mitochondria of human A549 cells at 25 uM measured after 1 hr by MitoTracker Deep Red based confocal microscopic analysis. It counts as ADME. Conditions: a549, 1 h.
Data set [14] in a line: Drug uptake in lysosome of human A549 cells at 25 uM measured after 1 hr by LysoTracker Red based confocal microscopic analysis. The class given is ADME, subcellular. Conditions: a549, 1 h.
Data set [15] can be described thus: Drug uptake in endoplasmic reticulum of human A549 cells at 25 uM measured after 1 hr by ER-Tracker Red based confocal microscopic analysis. The class given is ADME. Conditions: a549, 1 h. The method in brief: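 A549 cells treated 1 h at 25 μM (vehicle 0.4% DMSO), then counterstained with Hoechst 33342 and ER-Tracker Red. Imaged by confocal microscopy. Overlap given as Pearson's colocalization coefficient, mean ± SEM over 27 cells examined individually across three separate experiments. Line intensity profiles of regions of interest taken over 20 μm.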

Data set [16] in a line: Drug uptake in human A549 cells assessed as clustering of emission at 1 uM after 1 hr by confocal microscopy. The class given is ADME, cell-based. The conditions noted are these: a549, 1 h. In a few lines: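 A549 cells exposed 1 h at 1 μM with a media control. Hoechst nuclear counterstain. Confocal imaging at 63×, compound emission read in the green channel.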

pIC50: −log10 of the molar value. Activity calls are given as the source filed them. The calls are words filed in the database; no cut-off is given here.

Consider `O=C(NCC[P+](c1ccccc1)(c1ccccc1)c1ccccc1)c1ccc(-c2oc3cc4ccccc4cc3c(=O)c2O)cc1`, for which the pIC50 (commonly the negative decadic logarithm of the IC50, by convention in mol/L) in data set [1] is 4.85; in data set [2], 5.34.
As for `O=C(Oc1cc2ccccc2cc1C(=O)O)c1ccccc1`, the Activity entry in data set [3], in data set [4] and in [5] was “Non-Toxic” in each case.
On to `O=c1c(O)c(-c2ccccc2)oc2cc3ccccc3cc12`, for which the pIC50 in data set [6] is 4.32; in [1], 4.10; in [8], 4.19; in data set [2] it was 4.12. Besides, the result in [7] was Active.
Turning to `CCN(CC)c1ccc(C(=O)Oc2cc3ccccc3cc2C(=O)O)cc1`, the Activity entry in data set [3], in [4] and in data set [5] was “Non-Toxic” in each case.
In the case of `CCN(CC)c1ccc(-c2oc3cc4ccccc4cc3c(=O)c2O)cc1`, the negative-log IC50 (pIC50) in data set [6] is 4.17; in data set [1], below 4.00; in data set [2] it was 4.97. In addition, the result in data set [9] and in data set [7] was Active. For the same compound, the Drug uptake entry in data set [10], in [11], in [12], in data set [13], in [14] and in data set [15] was “Active” throughout. Moreover, the Drug uptake result in data set [16] is given as “Active”. Besides, the Activity result in data set [3] and in [5] was “Non-Toxic” throughout.
